Test results from ChEMBL document CHEMBL4706638, “Mining Natural Products for Macrocycles to Drug Difficult Targets” (J Med Chem, 2021).

Molecular target: Keap1/Nrf2 (Homo sapiens, UniProt Q14145)
Experiment: Inhibition of Nrf2 peptide (KKKKAFFAQLQLDEETGEFL) binding to Keap1 Kelch domain (321 to 609 residues) (unknown origin) assessed as dissociation constant by surface plasmon resonance based inhibition in solution assay
Type: protein assay
In short: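 Solution-competition SPR at 20 °C in HBS-P (10 mM HEPES, 150 mM NaCl, 0.05% Tween 20, 1.0 mM TCEP, pH 7.40), 10 µL/min. Nrf2 peptide amine-coupled to CM5 chip (400–600 RU). 25 nM Keap1 Kelch domain (aa321–609) preincubated with compound, injected; initial association slopes (5–15 s) vs compound-free controls give free Keap1. KD by nonlinear regression; mean ± SD of three measurements on distinct samples.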

Sequence of Keap1/Nrf2 (Q16236 whole entry, the tested form may be a part): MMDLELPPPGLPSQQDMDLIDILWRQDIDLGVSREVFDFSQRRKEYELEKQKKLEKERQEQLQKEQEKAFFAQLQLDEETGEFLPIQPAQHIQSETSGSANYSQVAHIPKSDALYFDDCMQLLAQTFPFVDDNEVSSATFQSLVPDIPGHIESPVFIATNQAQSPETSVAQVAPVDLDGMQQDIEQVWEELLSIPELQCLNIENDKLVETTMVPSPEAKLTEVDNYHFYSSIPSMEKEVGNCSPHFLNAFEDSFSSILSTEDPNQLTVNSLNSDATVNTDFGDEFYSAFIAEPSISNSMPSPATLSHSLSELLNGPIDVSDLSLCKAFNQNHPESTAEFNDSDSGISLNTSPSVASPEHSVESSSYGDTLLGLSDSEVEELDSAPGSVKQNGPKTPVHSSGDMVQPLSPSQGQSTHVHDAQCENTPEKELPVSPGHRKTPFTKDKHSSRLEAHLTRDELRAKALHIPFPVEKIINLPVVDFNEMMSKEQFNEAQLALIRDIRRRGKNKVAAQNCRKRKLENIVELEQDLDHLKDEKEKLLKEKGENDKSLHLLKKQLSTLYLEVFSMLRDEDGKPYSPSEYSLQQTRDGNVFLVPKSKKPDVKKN
Sequence of Keap1/Nrf2 (Q14145 whole entry, the tested form may be a part): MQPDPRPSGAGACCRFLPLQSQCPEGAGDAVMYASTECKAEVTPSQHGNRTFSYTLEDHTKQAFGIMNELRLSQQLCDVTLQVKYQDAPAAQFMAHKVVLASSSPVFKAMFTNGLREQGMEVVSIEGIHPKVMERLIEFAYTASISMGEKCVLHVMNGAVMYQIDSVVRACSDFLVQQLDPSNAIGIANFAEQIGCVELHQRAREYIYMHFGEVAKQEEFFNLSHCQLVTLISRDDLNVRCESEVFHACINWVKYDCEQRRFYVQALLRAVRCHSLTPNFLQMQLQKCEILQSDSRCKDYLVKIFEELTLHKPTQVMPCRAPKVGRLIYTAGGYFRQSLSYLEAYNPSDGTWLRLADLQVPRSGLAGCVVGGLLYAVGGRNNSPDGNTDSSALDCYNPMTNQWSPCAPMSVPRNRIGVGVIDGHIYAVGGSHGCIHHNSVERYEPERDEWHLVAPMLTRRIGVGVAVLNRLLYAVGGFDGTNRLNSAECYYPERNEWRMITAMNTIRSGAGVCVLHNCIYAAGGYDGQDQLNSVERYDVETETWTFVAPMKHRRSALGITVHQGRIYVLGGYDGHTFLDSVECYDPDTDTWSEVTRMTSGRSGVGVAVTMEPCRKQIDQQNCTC

Row | SMILES | Kd [µM]
1 | CSC[C@@H](NC(=O)[C@@H](COC(=O)c1ccccc1)NC(=O)[C@@H]1CCCN1C(C)=O)C(=O)N(C)C | 406
2 | COC(=O)[C@@H]1CSCc2ccccc2C(=O)OC[C@H](NC(=O)[C@@H]2CCCN2C(C)=O)C(=O)N1 | > 500
3 | COC(=O)[C@H]1CSCc2ccccc2C(=O)OC[C@@H](NC(=O)[C@H]2CCCN2C(C)=O)C(=O)N1 | > 500
4 | COC(=O)[C@H]1CSCc2ccccc2C(=O)OC[C@@H](NC(=O)[C@@H]2CCCN2C(C)=O)C(=O)N1 | 237
5 | CNC(=O)[C@H]1CSCc2ccccc2C(=O)OC[C@@H](NC(=O)[C@@H]2CCCN2C(C)=O)C(=O)N1 | 209

The next lines start with the values.

Row | Kd [µM] | SMILES
6 | 270 | COC(=O)[C@H]1CSCc2ccccc2C(=O)OC[C@@H](NC(=O)[C@@H]2C[C@@H](O)CN2C(C)=O)C(=O)N1
7 | > 500 | CCN(CC)C(=O)[C@H]1CSCc2ccccc2C(=O)OC[C@@H](NC(=O)[C@@H]2CCCN2C(C)=O)C(=O)N1
8 | > 500 | CC(=O)N1CCC[C@H]1C(=O)N[C@@H]1COC(=O)c2ccccc2CSC[C@H](C(N)=O)NC1=O
9 | > 500 | CC(=O)N1CCC[C@H]1C(=O)N[C@@H]1COC(=O)c2ccccc2CSC[C@H](C(=O)N(C)C)NC(=O)CNC1=O
10 | > 500 | COC(=O)[C@@H]1CSCc2ccccc2C(=O)OC[C@@H](NC(=O)[C@@H]2CCCN2C(C)=O)C(=O)N1
11 | > 500 | COC(=O)[C@H]1CSCc2ccccc2C(=O)OC[C@H](NC(=O)[C@@H]2CCCN2C(C)=O)C(=O)N1
12 | > 500 | CC(=O)N1CCC[C@H]1C(=O)N[C@@H]1CCOC(=O)c2ccccc2CSC[C@H](C(=O)N(C)C)NC1=O
